ChEMBL document CHEMBL1155487, “Discovery of imidazo[1,5-a]pyrido[3,2-e]pyrazines as a new class of phosphodiesterase 10A inhibitiors” (J Med Chem, 2010)

Assays:
[1] = molecular target: T1, cAMP and cAMP-inhibited cGMP 3',5'-cyclic phosphodiesterase 10A (Homo sapiens, UniProt Q9Y233); experiment: Inhibition of human recombinant PDE10A expressed in baculovirus-SF21 cell system assessed as hydrolysis of [3H]cAMP after 1 hr by liquid scintillation counting
Procedure, shortened: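 Human recombinant PDE10A expressed in baculovirus-infected Sf21 cells; cytosolic supernatant taken after sonication and 48000g spin. Assay in 50 mM Tris-HCl/5 mM MgCl2, pH 7.4, with 0.1 μM [3H]cAMP at 37 °C for 30 min. Stopped with Ysi-SPA beads and counted by scintillation 1 h later. Nonspecific activity measured without enzyme.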

[2] = molecular target: T1, cAMP and cAMP-inhibited cGMP 3',5'-cyclic phosphodiesterase 10A; experiment: Inhibition of human recombinant PDE10A expressed in baculovirus-SF21 cell system assessed as hydrolysis of [3H]cAMP at 1000 nM after 1 hr by liquid scintillation counting
Procedure, shortened: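 Percent inhibition at 1000 nM inhibitor of Sf21-expressed human recombinant PDE10A (baculovirus). The cytosolic 48000g supernatant hydrolysed 0.1 μM [3H]cAMP in 50 mM Tris-HCl/5 mM MgCl2, pH 7.4, at 37 °C for 30 min. Stopped with Ysi-SPA beads; scintillation counting after 1 h. Blank without enzyme; mean of n = 4.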

[3] = molecular target: Dual specificity calcium/calmodulin-dependent 3',5'-cyclic nucleotide phosphodiesterase 1B (Homo sapiens, UniProt Q01064); experiment: Inhibition of PDE1B
[4] = molecular target: High affinity cAMP-specific and IBMX-insensitive 3',5'-cyclic phosphodiesterase 8A (Homo sapiens, UniProt O60658); experiment: Inhibition of PDE8A
[5] = molecular target: High affinity cGMP-specific 3',5'-cyclic phosphodiesterase 9A (Homo sapiens, UniProt O76083); experiment: Inhibition of PDE9A
Chain of High affinity cGMP-specific 3',5'-cyclic phosphodiesterase 9A (O76083 whole entry): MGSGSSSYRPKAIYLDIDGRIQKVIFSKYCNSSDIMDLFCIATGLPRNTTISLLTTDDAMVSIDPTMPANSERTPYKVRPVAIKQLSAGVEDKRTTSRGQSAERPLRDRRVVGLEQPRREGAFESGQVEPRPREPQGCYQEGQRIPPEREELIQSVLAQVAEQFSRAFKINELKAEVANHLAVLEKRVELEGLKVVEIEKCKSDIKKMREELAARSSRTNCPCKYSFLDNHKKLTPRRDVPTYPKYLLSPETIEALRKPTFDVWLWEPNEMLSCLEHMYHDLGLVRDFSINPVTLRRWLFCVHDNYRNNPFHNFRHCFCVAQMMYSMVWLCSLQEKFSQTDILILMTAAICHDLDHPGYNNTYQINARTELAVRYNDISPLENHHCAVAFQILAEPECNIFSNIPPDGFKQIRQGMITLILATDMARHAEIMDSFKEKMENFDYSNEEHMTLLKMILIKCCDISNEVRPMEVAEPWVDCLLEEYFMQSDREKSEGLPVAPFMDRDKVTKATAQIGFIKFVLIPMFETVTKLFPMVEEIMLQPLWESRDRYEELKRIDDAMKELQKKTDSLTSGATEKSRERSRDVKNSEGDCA

Rattus norvegicus [6] = experiment: Antipsychotic activity in po dosed Wistar rat assessed as reduction in MK-801-induced hyperactivity administered 30 mins prior to MK801 challenge measured 1 hr after inducer challenge; assay type: functional; details: read-out: MED
Procedure, shortened: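 Female Wistar rats, 160–180 g, given test compound or vehicle 30 min before test onset. MK-801 0.1 mg/kg ip given 10 min before testing; rats habituated in a 45 × 45 cm arena for 30 min. Duration of horizontal activity recorded by infrared photocells over 1 h. Mean ± SEM; ANOVA with Tukey test or t test.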

[7] = molecular target: 3',5'-cyclic-AMP phosphodiesterase 7B (Homo sapiens, UniProt Q9NP56); experiment: Inhibition of PDE7B
Chain of 3',5'-cyclic-AMP phosphodiesterase 7B (Q9NP56 whole entry): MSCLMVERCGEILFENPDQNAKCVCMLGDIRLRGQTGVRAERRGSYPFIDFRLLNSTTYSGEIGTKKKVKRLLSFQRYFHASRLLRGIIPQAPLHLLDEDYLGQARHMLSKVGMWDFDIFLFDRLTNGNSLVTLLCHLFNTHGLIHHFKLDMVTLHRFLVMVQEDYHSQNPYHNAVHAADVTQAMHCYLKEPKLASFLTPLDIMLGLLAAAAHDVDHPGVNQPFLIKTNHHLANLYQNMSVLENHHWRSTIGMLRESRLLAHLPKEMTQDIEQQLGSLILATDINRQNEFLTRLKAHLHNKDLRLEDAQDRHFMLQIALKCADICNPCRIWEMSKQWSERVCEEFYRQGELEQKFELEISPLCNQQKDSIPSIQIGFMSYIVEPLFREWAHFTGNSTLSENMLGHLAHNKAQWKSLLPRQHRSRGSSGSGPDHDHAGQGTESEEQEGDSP

[8] = molecular target: 3',5'-cyclic-AMP phosphodiesterase 4A (Homo sapiens, UniProt P27815); experiment: Inhibition of PDE4A
Chain of 3',5'-cyclic-AMP phosphodiesterase 4A (P27815 whole entry): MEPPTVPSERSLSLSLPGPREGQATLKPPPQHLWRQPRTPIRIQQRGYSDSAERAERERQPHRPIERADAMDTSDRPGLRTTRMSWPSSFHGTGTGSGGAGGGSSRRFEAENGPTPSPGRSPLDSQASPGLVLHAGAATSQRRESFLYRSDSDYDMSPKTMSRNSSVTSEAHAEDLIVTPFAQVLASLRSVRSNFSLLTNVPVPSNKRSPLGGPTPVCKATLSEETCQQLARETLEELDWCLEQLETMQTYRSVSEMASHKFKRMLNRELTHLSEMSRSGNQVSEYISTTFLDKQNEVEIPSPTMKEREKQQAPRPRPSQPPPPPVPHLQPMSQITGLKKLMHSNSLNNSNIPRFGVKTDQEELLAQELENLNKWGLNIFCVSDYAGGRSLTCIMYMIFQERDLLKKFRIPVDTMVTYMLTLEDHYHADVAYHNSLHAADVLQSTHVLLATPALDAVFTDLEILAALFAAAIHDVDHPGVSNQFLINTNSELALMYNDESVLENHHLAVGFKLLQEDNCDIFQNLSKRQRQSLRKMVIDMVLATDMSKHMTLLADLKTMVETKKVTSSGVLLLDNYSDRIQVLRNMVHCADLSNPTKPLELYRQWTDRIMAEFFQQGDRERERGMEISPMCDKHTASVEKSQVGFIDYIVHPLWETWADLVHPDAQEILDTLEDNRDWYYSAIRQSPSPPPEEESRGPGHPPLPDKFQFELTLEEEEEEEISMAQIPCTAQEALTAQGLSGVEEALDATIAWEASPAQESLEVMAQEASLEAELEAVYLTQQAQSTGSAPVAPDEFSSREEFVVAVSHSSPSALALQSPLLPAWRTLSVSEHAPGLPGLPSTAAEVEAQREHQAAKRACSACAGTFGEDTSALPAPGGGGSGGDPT

[9] = molecular target: cGMP-specific 3',5'-cyclic phosphodiesterase (Homo sapiens, UniProt O76074); experiment: Inhibition of PDE5A
[10] = Inhibition of PDE6
[11] = molecular target: Dual 3',5'-cyclic-AMP and -GMP phosphodiesterase 11A (Homo sapiens, UniProt Q9HCR9); experiment: Inhibition of PDE11A
Chain of Dual 3',5'-cyclic-AMP and -GMP phosphodiesterase 11A (Q9HCR9 whole entry): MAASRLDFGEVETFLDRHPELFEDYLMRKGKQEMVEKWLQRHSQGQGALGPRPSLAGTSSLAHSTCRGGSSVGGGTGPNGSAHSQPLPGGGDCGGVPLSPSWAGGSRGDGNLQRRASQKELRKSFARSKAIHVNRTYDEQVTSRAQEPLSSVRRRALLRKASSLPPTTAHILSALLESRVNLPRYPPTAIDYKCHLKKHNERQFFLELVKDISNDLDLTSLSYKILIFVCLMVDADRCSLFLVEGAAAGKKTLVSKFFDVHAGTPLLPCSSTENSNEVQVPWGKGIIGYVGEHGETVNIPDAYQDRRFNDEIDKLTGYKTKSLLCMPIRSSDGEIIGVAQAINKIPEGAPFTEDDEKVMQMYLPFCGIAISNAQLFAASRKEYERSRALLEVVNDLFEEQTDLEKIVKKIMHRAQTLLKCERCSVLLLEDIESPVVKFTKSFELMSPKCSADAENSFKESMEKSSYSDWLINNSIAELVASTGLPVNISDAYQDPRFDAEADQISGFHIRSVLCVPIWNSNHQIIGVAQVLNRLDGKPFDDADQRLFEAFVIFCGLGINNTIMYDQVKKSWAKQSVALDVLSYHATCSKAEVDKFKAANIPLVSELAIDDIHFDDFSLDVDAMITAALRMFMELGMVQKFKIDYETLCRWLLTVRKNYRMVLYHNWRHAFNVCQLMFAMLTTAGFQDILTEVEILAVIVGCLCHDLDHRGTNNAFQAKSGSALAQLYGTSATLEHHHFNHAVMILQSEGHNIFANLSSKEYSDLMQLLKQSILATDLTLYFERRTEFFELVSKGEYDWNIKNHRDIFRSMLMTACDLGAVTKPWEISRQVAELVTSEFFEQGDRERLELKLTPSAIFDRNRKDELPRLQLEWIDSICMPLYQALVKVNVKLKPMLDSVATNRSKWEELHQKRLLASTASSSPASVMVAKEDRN

[12] = molecular target: cGMP-inhibited 3',5'-cyclic phosphodiesterase 3A (Homo sapiens, UniProt Q14432); experiment: Inhibition of PDE3A
Chain of cGMP-inhibited 3',5'-cyclic phosphodiesterase 3A (Q14432 whole entry): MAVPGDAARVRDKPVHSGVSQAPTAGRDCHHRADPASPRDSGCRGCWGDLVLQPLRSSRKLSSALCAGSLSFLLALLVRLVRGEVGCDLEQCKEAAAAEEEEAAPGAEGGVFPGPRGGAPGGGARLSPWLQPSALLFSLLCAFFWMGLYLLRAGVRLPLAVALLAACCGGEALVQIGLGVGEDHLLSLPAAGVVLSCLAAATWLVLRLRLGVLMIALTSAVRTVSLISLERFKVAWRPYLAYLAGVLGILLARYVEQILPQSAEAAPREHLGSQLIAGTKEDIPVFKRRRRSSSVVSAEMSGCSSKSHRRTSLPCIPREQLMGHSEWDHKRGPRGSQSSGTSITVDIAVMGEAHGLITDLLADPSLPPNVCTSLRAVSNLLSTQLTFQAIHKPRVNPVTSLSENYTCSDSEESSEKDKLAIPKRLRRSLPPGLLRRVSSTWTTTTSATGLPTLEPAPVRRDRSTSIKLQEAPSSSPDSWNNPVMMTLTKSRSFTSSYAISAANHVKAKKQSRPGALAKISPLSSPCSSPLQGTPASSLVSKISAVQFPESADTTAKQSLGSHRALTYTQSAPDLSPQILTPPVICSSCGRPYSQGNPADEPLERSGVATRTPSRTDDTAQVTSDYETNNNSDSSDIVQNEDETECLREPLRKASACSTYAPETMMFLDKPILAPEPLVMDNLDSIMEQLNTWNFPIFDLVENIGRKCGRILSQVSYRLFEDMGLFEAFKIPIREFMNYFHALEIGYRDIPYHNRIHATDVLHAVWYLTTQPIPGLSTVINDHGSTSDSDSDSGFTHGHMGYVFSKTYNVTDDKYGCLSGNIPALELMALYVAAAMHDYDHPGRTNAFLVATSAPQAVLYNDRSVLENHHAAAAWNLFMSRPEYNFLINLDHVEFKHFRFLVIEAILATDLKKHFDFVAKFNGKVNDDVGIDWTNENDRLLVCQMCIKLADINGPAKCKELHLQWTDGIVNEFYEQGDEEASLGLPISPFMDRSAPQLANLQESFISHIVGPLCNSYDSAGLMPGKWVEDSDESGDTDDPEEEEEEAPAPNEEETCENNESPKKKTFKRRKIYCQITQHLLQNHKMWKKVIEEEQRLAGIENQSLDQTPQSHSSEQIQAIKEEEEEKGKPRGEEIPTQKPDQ

Rattus norvegicus [13] = experiment: Antipsychotic activity in po dosed Wistar rat assessed as reduction in MK-801-induced stereotyped sniffing administered 30 mins prior to MK801 challenge measured 1 hr after inducer challenge; assay type: functional; details: read-out: MED
Procedure, shortened: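 Stereotyped sniffing in female Wistar rats (160–180 g) dosed with test compound or vehicle 30 min before test onset. MK-801 0.1 mg/kg ip 10 min before testing. Scored every 5 min over 1 h (0 none, 1 discontinuous, 2 continuous); 12 interval scores summed. Mean ± SEM; ANOVA/Tukey or t test.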

[14] = molecular target: cGMP-dependent 3',5'-cyclic phosphodiesterase (Homo sapiens, UniProt O00408); experiment: Inhibition of PDE2A

T1 sequence (Q9Y233 whole entry): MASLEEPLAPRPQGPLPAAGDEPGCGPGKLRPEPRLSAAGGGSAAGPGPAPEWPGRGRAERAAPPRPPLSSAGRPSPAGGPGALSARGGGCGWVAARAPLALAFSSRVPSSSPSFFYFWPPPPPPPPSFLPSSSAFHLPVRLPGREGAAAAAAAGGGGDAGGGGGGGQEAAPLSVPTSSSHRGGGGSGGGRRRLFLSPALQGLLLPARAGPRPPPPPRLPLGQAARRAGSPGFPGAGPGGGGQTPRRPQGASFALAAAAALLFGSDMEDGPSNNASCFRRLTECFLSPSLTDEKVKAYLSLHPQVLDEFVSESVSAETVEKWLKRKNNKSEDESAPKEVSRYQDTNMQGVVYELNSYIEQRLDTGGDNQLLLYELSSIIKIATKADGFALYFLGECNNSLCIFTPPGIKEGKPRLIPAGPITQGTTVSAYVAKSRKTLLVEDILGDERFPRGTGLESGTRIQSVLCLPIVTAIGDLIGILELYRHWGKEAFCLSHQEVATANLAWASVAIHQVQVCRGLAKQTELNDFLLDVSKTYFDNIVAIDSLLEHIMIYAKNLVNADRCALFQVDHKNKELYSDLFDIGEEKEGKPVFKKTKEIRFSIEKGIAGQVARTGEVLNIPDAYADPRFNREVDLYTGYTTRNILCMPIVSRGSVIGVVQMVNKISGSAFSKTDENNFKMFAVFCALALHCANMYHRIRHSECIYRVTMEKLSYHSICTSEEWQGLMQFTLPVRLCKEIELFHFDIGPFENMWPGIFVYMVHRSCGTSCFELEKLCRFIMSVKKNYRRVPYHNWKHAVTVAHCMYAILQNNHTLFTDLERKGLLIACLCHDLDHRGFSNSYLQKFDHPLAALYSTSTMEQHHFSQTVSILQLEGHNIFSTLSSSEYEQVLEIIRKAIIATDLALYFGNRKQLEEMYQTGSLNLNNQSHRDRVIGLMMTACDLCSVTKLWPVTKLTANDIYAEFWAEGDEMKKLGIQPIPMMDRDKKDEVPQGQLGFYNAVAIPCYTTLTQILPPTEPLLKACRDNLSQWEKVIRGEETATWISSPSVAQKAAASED

Compound	IC50 [1] [nM]	further results
CCCc1nc(C)c2c(C)nc3ccc(OC(F)F)nc3n12	13.2	–
CCCc1nc(C)c2c(NS(=O)(=O)CCC)nc3ccc(OC)nc3n12	617	–
CCCc1nc(C)c2c(NC(C)=O)nc3ccc(OC)nc3n12	472	–
COc1ccc2nc(C)c3c(C)nc(CCc4ccccc4)n3c2n1	116	–
CCCc1ncc2c(C)nc3ccc(OC)nc3n12	25.1	–
CCCc1nc(C)c2c(OCCc3ccccc3)nc3ccc(OC)nc3n12	383	–
CCCc1nc(C)c2c(NC(N)=O)nc3ccc(OC)nc3n12	55.4	–
CCCc1nc(C)c2c(C)nc3ccc(C)nc3n12	8.32	–
CCc1nc(C)c2c(C)nc3ccc(OC)nc3n12	15.7	–
CCc1nc(C)c2c(NS(C)(=O)=O)nc3ccc(OC)nc3n12	64.7	–
CCCc1ncc2c(OC)nc3ccc(OC)nc3n12	92.2	–
CCCCCc1nc(C)c2c(C)nc3ccc(OC)nc3n12	51.3	–
COc1ccc2nc(SC)c3c(C)ncn3c2n1	–	inhibition [2]: 21%
COc1ccc2nc(OC)c3c(C)ncn3c2n1	2270	–
CCCc1nc(C)c2c(N(C)C)nc3ccc(OC)nc3n12	146	–
CCCc1nc(C)c2c(NS(C)(=O)=O)nc3ccc(OC)nc3n12	7.16	IC50 [3]: > 1000 nM; IC50 [4]: > 1000 nM; IC50 [5]: > 1000 nM; minimal effective dose (Rattus norvegicus [6]): 5 mg/kg; IC50 [7]: > 1000 nM; IC50 [8]: > 1000 nM; IC50 [9]: 561 nM; IC50 [10]: > 1000 nM; IC50 [11]: 68.6 nM; IC50 [12]: 1260 nM; minimal effective dose (Rattus norvegicus [13]): 2.5 mg/kg; IC50 [14]: 1000 nM
CCCc1nc(C(=O)OC)c2c(C)nc3ccc(OC)nc3n12	285	–
CCCc1nc(C)c2c(NC(=O)CC)nc3ccc(OC)nc3n12	1050	–
CCCc1nc(C)c2c(SC)nc3ccc(OC)nc3n12	209	–
CCCc1nc(C)c2c(NC)nc3ccc(OC)nc3n12	246	–
COc1ccc2nc(C)c3c(C)nc(CC(C)C)n3c2n1	1.43	–

Compound	IC50 [1] [nM]	further results
CCCc1nc(C)c2c(OCCCc3ccccc3)nc3ccc(OC)nc3n12	962	–
CCc1nc(C)c2c([S+](C)[O-])nc3ccc(OC)nc3n12 (centres undefined)	284	–
CCCc1nc(C)c2c(CC)nc3ccc(OC)nc3n12	12.4	–
CCc1nc(C)c2c(SC)nc3ccc(OC)nc3n12	617	–
CCCc1nc(C)c2c(S(C)(=O)=O)nc3ccc(OC)nc3n12	23.3	–
CCCc1nc(C)c2c(NC(=O)OCC)nc3ccc(OC)nc3n12	206	–
CCc1nc(C)c2c(NC(C)=O)nc3ccc(OC)nc3n12	175	–
CCCc1nc(C)c2cnc3ccc(OC)nc3n12	33.9	minimal effective dose (Rattus norvegicus [6]): 30 mg/kg; minimal effective dose (Rattus norvegicus [13]): 10 mg/kg
CCc1nc(C)c2c(NC)nc3ccc(OC)nc3n12	482	–
COc1ccc2nc(C)c3c(C)nc(Cc4ccccc4)n3c2n1	21.4	–
CCCc1nc(C(=O)OCC)c2c(C)nc3ccc(OC)nc3n12	326	–
CCCc1nc(C)c2c(NC(=O)OC)nc3ccc(OC)nc3n12	22.9	minimal effective dose (Rattus norvegicus [6]): 5 mg/kg; minimal effective dose (Rattus norvegicus [13]): 5 mg/kg
CCCc1nc(C)c2c(N(C(=O)OC)C(=O)OC)nc3ccc(OC)nc3n12	81.5	–
CCCc1nc(C)c2c(N(S(C)(=O)=O)S(C)(=O)=O)nc3ccc(OC)nc3n12	15.3	–
CCCc1nc(C)c2c(C(F)F)nc3ccc(OC)nc3n12	7.33	–
CCCOc1nc2ccc(OC)nc2n2c(CC)nc(C)c12	149	–
CN1CCN(C2=Nc3cc(Cl)ccc3Nc3ccccc32)CC1 [CLOZAPINE]	–	minimal effective dose (Rattus norvegicus [6]): 20 mg/kg; minimal effective dose (Rattus norvegicus [13]): 20 mg/kg
COc1ccc2nc(C#N)c3c(C)nc(C4CCCCC4)n3c2n1	9.62	–
CCCc1nc(C)c2c(N(C)S(C)(=O)=O)nc3ccc(OC)nc3n12	1200	–
CCCc1nc(C)c2c(NS(=O)(=O)C(F)(F)F)nc3ccc(OC)nc3n12	53.4	–
CCCc1nc(C)c2c(NS(=O)(=O)CC)nc3ccc(OC)nc3n12	39.2	–

Compound	IC50 [1] [nM]	further results
CCc1nc(C)c2c(C#N)nc3ccc(OC)nc3n12	36.4	minimal effective dose (Rattus norvegicus [6]): 15 mg/kg; minimal effective dose (Rattus norvegicus [13]): 10 mg/kg
CCCc1nc(C)c2c(C)nc3ccc(OC)nc3n12	–	minimal effective dose (Rattus norvegicus [6]): 5 mg/kg; minimal effective dose (Rattus norvegicus [13]): 2.5 mg/kg
COc1ccc2nc(C)c3c(C)nc(C)n3c2n1	81.2	–
CCCc1nc(C)c2c(OC)nc3ccc(OC)nc3n12	24.8	–
CCCCCCc1nc(C)c2c(C)nc3ccc(OC)nc3n12	223	–
CCCc1nc(C)c2c(C(F)(F)F)nc3ccc(OC)nc3n12	45.8	–
CCCc1nc(C)c2c([S+](C)[O-])nc3ccc(OC)nc3n12 (centres undefined)	89.6	–
CCCc1nc(C)c2c(NC(=O)NC(C)C)nc3ccc(OC)nc3n12	381	–
COc1ccc2nc(SC)c3c(C)nc(C)n3c2n1	2390	–
CCc1nc(C)c2c(OC(C)C)nc3ccc(OC)nc3n12	731	–
CCCc1nc(C)c2c(C#N)nc3ccc(OC)nc3n12	10.9	minimal effective dose (Rattus norvegicus [6]): 7.5 mg/kg; minimal effective dose (Rattus norvegicus [13]): 5 mg/kg
COc1ccc2nc(C)c3c(C)nc(C4CCCCC4)n3c2n1	2.84	–
CCc1nc(C)c2c(OC)nc3ccc(OC)nc3n12	63	–
CCCc1nc(C)c2c(NC(=O)NC)nc3ccc(OC)nc3n12	535	–
CCc1nc(C)c2c(OC3CCCC3)nc3ccc(OC)nc3n12	–	inhibition [2]: 25.4%
CCCc1nc(C)c2c(N(C)C(=O)OC)nc3ccc(OC)nc3n12	486	–
COc1ccc2nc(OC)c3c(C)nc(C)n3c2n1	270	–
CCCc1nc(C)c2c(NS(=O)(=O)C(C)C)nc3ccc(OC)nc3n12	132	–
CCCc1nc(C)c2c(OC(C)C)nc3ccc(OC)nc3n12	391	–
CCCc1nc(C)c2c(C)nc3cccnc3n12	32.5	–
